≈ marks a conversion by molar mass, not a printed value.
Columns and labels:
[1] = tested on: Mycobacterium tuberculosis; test: Antibacterial activity against Mycobacterium bovis BCG under aerobic condition after 7 days by MTT assay; assay type: functional; settings: variant bovis BCG, 168 h
Outline: (§1)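 MTT microdilution. Mid-log bacilli in 7H9 with 10% OADC, 0.5% glycerol, 0.05% Tween 80, seeded at 1 × 10⁴ CFU/0.1 mL (M. smegmatis) or 1 × 10⁵ CFU/0.1 mL (BCG, M. tuberculosis), then serially diluted sample added. Aerobic incubation at 37 °C; hypoxic incubation at 37 °C under N2 with 0.2% O2. MTT (0.5 mg/mL, 50 µL) added for 12 h more, OD560 read to give MIC.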

[2] = tested on: Mycobacterium tuberculosis; test: Antibacterial activity against Mycobacterium bovis BCG under hypoxic condition after 14 days by MTT assay; assay type: functional; settings: variant bovis BCG, 336 h; outline: as §1

Row | SMILES | MIC [1] | MIC [2]
1 | Cc1cc(=O)n2c3c(c4c(cc13)c(CO)cc(=O)n4C)OC2 | 1 µg/mL (≈ 3.35 µM) | 1 µg/mL (≈ 3.35 µM)
2 | Cc1cc(=O)n2c3c(c4c(cc13)c(COC(=O)CCCc1cn(CCOCCOCCOCCOCCOCCOCCOCCOCCOCCOCCNC(=O)CCCC[C@@H]3SC[C@@H]5NC(=O)N[C@@H]53)nn1)cc(=O)n4C)OC2 | 12.5 µg/mL (≈ 10.9 µM) | 6.25 µg/mL (≈ 5.46 µM)
3 | COC(=O)CCCc1cn(CCOCCOCCOCCOCCOCCOCCOCCOCCOCCOCCNC(=O)CCCC[C@@H]2SC[C@@H]3NC(=O)N[C@@H]32)nn1 | > 200 µg/mL | > 200 µg/mL
4 | NNC(=O)c1ccncc1 [ISONIAZID] | 0.05 µg/mL (≈ 0.365 µM) | > 100 µg/mL
